From ChEMBL document CHEMBL2417357, “Synthesis and antiprotozoal activities of benzyl phenyl ether diamidine derivatives” (Eur J Med Chem, 2013)
Activity calls are given as the source filed them. No cut-off for these calls is given here.

What was measured:
[1] = Selectivity index, ratio of IC50 for rat L6 cells to IC50 for Trypanosoma brucei rhodesiense STIB900; type: toxicity, cell-based; conditions: read-out: Ratio IC50
How it was run: (§1)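 SI = IC50 in rat L6 myoblasts / IC50 against the parasite (T. b. rhodesiense STIB900 or P. falciparum K1). Each IC50 is the average of duplicate determinations.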

[2] = tested on: Leishmania donovani; assay: Antileishmanial activity against amastigotes of Leishmania donovani MHOM/SD/62/IS-CL2D; type: functional, organism-based
How it was run: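 Axenic amastigotes of L. donovani MHOM/SD/62/IS-CL2D; IC50 taken as the average of at least two determinations.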

[3] = Selectivity index, ratio of IC50 for rat L6 cells to IC50 for amastigotes of Leishmania donovani; type: toxicity, cell-based; conditions: read-out: Ratio IC50
How it was run: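 SI = IC50 in rat L6 myoblasts / IC50 against L. donovani MHOM/SD/62/IS-CL2D axenic amastigotes. The amastigote IC50 is the average of at least two determinations; the L6 IC50 is the average of duplicates.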

[4] = tested on: L6; assay: Cytotoxicity against rat L6 cells after 72 hrs by Alamar blue assay; type: cell-based; conditions: L6, 72 h
How it was run: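 Rat L6 myoblast cells; cytotoxic IC50 taken as the average of duplicate determinations.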

[5] = tested on: Plasmodium falciparum; assay: Antiplasmodial activity against chloroquine-resistant Plasmodium falciparum K1; type: functional, organism-based
How it was run: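 Chloroquine-resistant K1 strain tested in vitro. IC50 is the average of duplicate determinations.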

[6] = tested on: Trypanosoma brucei rhodesiense; assay: Antitrypanosomal activity against Trypanosoma brucei rhodesiense STIB900 infected in NMRI mouse assessed as mean survival days at 5 mg/kg, ip administered for 4 days; type: functional; conditions: route intraperitoneal
How it was run: (§2)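 Female NMRI mice, acute infection model with T. b. rhodesiense STIB900. Compound given as a single daily dose for four days, intraperitoneally or orally. Cure means survival to 60 days post-infection without parasitaemia relapse. Mean survival recorded in days.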

[7] = tested on: Trypanosoma brucei rhodesiense; assay: Antitrypanosomal activity against Trypanosoma brucei rhodesiense STIB900 after 72 hrs by Alamar blue assay; type: functional, organism-based; conditions: STIB900, 72 h
[8] = tested on: Trypanosoma brucei rhodesiense; assay: Antitrypanosomal activity against Trypanosoma brucei rhodesiense STIB900 infected in NMRI mouse assessed as cured animal at 5 mg/kg, ip administered for 4 days; type: functional, organism-based; parameters: dose 5 mg/kg
How it was run: (§3)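 Acute model in female NMRI mice infected with T. b. rhodesiense STIB900. Single daily doses given for four days, intraperitoneally or orally. Mice surviving 60 days post-infection without parasitaemia relapse counted as cured; result reported as cured/infected out of 4 mice per group, with mean survival in days.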

[9] = Selectivity index, ratio of IC50 for rat L6 cells to IC50 for chloroquine-resistant Plasmodium falciparum K1; type: toxicity, cell-based; conditions: read-out: Ratio IC50; how it was run: as §1
[10] = tested on: Trypanosoma brucei rhodesiense; assay: Antitrypanosomal activity against Trypanosoma brucei rhodesiense STIB900 infected in NMRI mouse assessed as mean survival days at 25 mg/kg, po administered for 4 days; type: functional; how it was run: as §2
[11] = tested on: Trypanosoma brucei rhodesiense; assay: Antitrypanosomal activity against Trypanosoma brucei rhodesiense STIB900 infected in NMRI mouse assessed as cured animal at 25 mg/kg, po administered for 4 days; type: functional, organism-based; parameters: dose 25 mg/kg; how it was run: as §3

N=C(N)c1ccc(COc2c(Cl)cc(C(=N)N)cc2Cl)cc1
selectivity ratio [1]: 1170
IC50 [2]: 6.4 µM
selectivity ratio [3]: 4
IC50 [4]: 28.5 µM
IC50 [5]: 14 nM
MSD [6]: 30.25 days
IC50 [7]: 24 nM
Activity [8]: inactive
selectivity ratio [9]: 2020

COc1cc(C(=N)N)cc(I)c1OCc1cccc(C(=N)N)c1.Cl
selectivity ratio [1]: 6210
IC50 [2]: 6.01 µM
selectivity ratio [3]: 3
IC50 [4]: 18.6 µM
IC50 [5]: 24.5 nM
MSD [6]: 35.75 days
IC50 [7]: 3 nM
Activity [8]: inactive
selectivity ratio [9]: 760

N=C(N)c1ccc(COc2c(Br)cc(C(=N)N)cc2Br)cc1
selectivity ratio [1]: 1260
IC50 [2]: 4.09 µM
selectivity ratio [3]: 5
IC50 [4]: 21.5 µM
IC50 [5]: 25 nM
MSD [6]: 30 days
IC50 [7]: 17 nM
Activity [8]: inactive
selectivity ratio [9]: 849

N=C(N)c1ccc(COc2ccc(C(=N)N)cc2Br)cc1
selectivity ratio [1]: 322
IC50 [2]: 2.02 µM
selectivity ratio [3]: 2
IC50 [4]: 4.99 µM
IC50 [5]: 4 nM
MSD [6]: 29 days
IC50 [7]: 16 nM
Activity [8]: inactive
selectivity ratio [9]: 1250

N=C(N)c1ccc(COc2c(I)cc(C(=N)N)cc2I)cc1
selectivity ratio [1]: 1170
IC50 [2]: 1.6 µM
selectivity ratio [3]: 9
IC50 [4]: 13.8 µM
IC50 [5]: 19 nM
MSD [6]: 24.5 days
IC50 [7]: 12 nM
Activity [8]: inactive
selectivity ratio [9]: 746

CO/N=C(\N)c1cccc(COc2c(Br)cc(/C(N)=N/OC)cc2Br)c1.Cl.Cl
selectivity ratio [1]: < 1
IC50 [2]: > 50 µM
selectivity ratio [3]: < 1
IC50 [4]: 54.7 µM
IC50 [5]: 6790 nM
MSD [10]: >31.5 days
IC50 [7]: 69700 nM
selectivity ratio [9]: 8
Activity [11]: inactive

N=C(N)c1ccc(COc2cccc(C(=N)N)c2)cc1
selectivity ratio [1]: 694
IC50 [2]: 42.1 µM
selectivity ratio [3]: < 1
IC50 [4]: 19.3 µM
IC50 [5]: 195 nM
MSD [6]: 19 days
IC50 [7]: 28 nM
Activity [8]: inactive
selectivity ratio [9]: 99

COc1cc(/C(N)=N/O)cc(I)c1OCc1cccc(/C(N)=N/O)c1.Cl.Cl
selectivity ratio [1]: < 1
IC50 [2]: > 94.5 µM
selectivity ratio [3]: < 1
IC50 [4]: 32.1 µM
IC50 [5]: > 9450 nM
MSD [10]: 20.5 days
IC50 [7]: 38700 nM
selectivity ratio [9]: < 3
Activity [11]: inactive

CO/N=C(\N)c1cccc(COc2ccc(/C(N)=N/OC)cc2Br)c1.Cl.Cl
selectivity ratio [1]: 1
IC50 [2]: 5.66 µM
selectivity ratio [3]: 17
IC50 [4]: 99.4 µM
IC50 [5]: > 9960 nM
MSD [10]: >60 days
IC50 [7]: 79100 nM
selectivity ratio [9]: < 10
Activity [11]: Active

Cl.Cl.N/C(=N\O)c1ccc(COc2ccc(/C(N)=N/O)cc2I)cc1
selectivity ratio [1]: < 1
IC50 [2]: > 100 µM
selectivity ratio [3]: < 1
IC50 [4]: 18.1 µM
IC50 [5]: 5290 nM
MSD [10]: 29.75 days
IC50 [7]: 25800 nM
selectivity ratio [9]: 3
Activity [11]: inactive

Cl.Cl.N/C(=N\O)c1cccc(COc2ccc(/C(N)=N/O)cc2I)c1
selectivity ratio [1]: < 1
IC50 [2]: > 50 µM
selectivity ratio [3]: < 1
IC50 [4]: 4.73 µM
IC50 [5]: 7310 nM
MSD [10]: 20 days
IC50 [7]: 50200 nM
selectivity ratio [9]: < 1
Activity [11]: inactive

Cl.Cl.N/C(=N\O)c1ccc(COc2ccc(/C(N)=N/O)cc2Br)cc1
selectivity ratio [1]: < 1
IC50 [2]: > 100 µM
selectivity ratio [3]: < 1
IC50 [4]: 6.6 µM
IC50 [5]: > 11100 nM
MSD [10]: 28.75 days
IC50 [7]: 24000 nM
selectivity ratio [9]: < 1
Activity [11]: inactive

CO/N=C(\N)c1cccc(COc2c(I)cc(/C(N)=N/OC)cc2I)c1.Cl.Cl
selectivity ratio [1]: 1
IC50 [2]: 44.2 µM
selectivity ratio [3]: < 1
IC50 [4]: 27.5 µM
IC50 [5]: > 7100 nM
MSD [10]: 19.75 days
IC50 [7]: 26300 nM
selectivity ratio [9]: < 4
Activity [11]: inactive

COc1cc(C(=N)N)cc(Br)c1OCc1cccc(C(=N)N)c1.Cl.Cl
selectivity ratio [1]: 4070
IC50 [2]: 11.4 µM
selectivity ratio [3]: < 2
IC50 [4]: 21.6 µM
IC50 [5]: 28.9 nM
MSD [6]: >45.75 days
IC50 [7]: 5 nM
Activity [8]: inactive
selectivity ratio [9]: 747

N=C(N)c1cccc(COc2c(Cl)cc(C(=N)N)cc2Cl)c1
selectivity ratio [1]: 57
IC50 [2]: 6.51 µM
selectivity ratio [3]: < 1
IC50 [4]: 0.57 µM
IC50 [5]: 185 nM
MSD [6]: 27.5 days
IC50 [7]: 10 nM
Activity [8]: inactive
selectivity ratio [9]: 3

COc1cc(/C(N)=N/O)cc(OC)c1OCc1cccc(/C(N)=N/O)c1.Cl.Cl
selectivity ratio [1]: < 1
IC50 [2]: > 100 µM
selectivity ratio [3]: < 1
IC50 [4]: 70.7 µM
IC50 [5]: > 11500 nM
MSD [10]: 16.5 days
IC50 [7]: 157000 nM
selectivity ratio [9]: < 6
Activity [11]: inactive

COc1cc(C(=N)N)cc(OC)c1OCc1ccc(C(=N)N)cc1.Cl.Cl
selectivity ratio [1]: 1910
IC50 [2]: > 100 µM
selectivity ratio [3]: < 2
IC50 [4]: 209 µM
IC50 [5]: 177 nM
MSD [6]: 15 days
IC50 [7]: 110 nM
Activity [8]: inactive
selectivity ratio [9]: 1180

COc1cc(C(=N)N)cc(OC)c1OCc1cccc(C(=N)N)c1.Cl.Cl
selectivity ratio [1]: 524
IC50 [2]: > 100 µM
selectivity ratio [3]: < 1
IC50 [4]: 96 µM
IC50 [5]: 231 nM
MSD [6]: 16.25 days
IC50 [7]: 183 nM
Activity [8]: inactive
selectivity ratio [9]: 416

N=C(N)c1cccc(COc2c(I)cc(C(=N)N)cc2I)c1
selectivity ratio [1]: 5680
IC50 [2]: 1.39 µM
selectivity ratio [3]: 14
IC50 [4]: 19.3 µM
IC50 [5]: 66.4 nM
MSD [6]: 21.25 days
IC50 [7]: 3 nM
Activity [8]: inactive
selectivity ratio [9]: 291

N=C(N)c1ccc(COc2ccc(C(=N)N)cc2)cc1
selectivity ratio [1]: 77
IC50 [2]: 8.77 µM
selectivity ratio [3]: < 14
IC50 [4]: 6.96 µM
IC50 [5]: 78 nM
MSD [6]: 22.5 days
IC50 [7]: 91 nM
Activity [8]: inactive
selectivity ratio [9]: 89

Cl.Cl.N=C(N)c1cccc(COc2ccc(C(=N)N)cc2[N+](=O)[O-])c1
selectivity ratio [1]: 324
IC50 [2]: 11.3 µM
selectivity ratio [3]: < 1
IC50 [4]: 10.8 µM
IC50 [5]: 18 nM
MSD [6]: 23.25 days
IC50 [7]: 34 nM
Activity [8]: inactive
selectivity ratio [9]: 592

Cl.Cl.N/C(=N\O)c1cccc(COc2c(I)cc(/C(N)=N/O)cc2I)c1
selectivity ratio [1]: 1
IC50 [2]: 6.63 µM
selectivity ratio [3]: 2
IC50 [4]: 15.8 µM
IC50 [5]: 7380 nM
MSD [10]: 5.75 days
IC50 [7]: 13600 nM
selectivity ratio [9]: 2.14
Activity [11]: inactive

N=C(N)c1cccc(COc2ccc(C(=N)N)cc2Cl)c1
selectivity ratio [1]: 1900
IC50 [2]: 2.91 µM
selectivity ratio [3]: 5
IC50 [4]: 13.9 µM
IC50 [5]: 51 nM
MSD [6]: 24.5 days
IC50 [7]: 7 nM
Activity [8]: inactive
selectivity ratio [9]: 275

N=C(N)c1cccc(COc2c(Br)cc(C(=N)N)cc2Br)c1
selectivity ratio [1]: 1270
IC50 [2]: 3.37 µM
selectivity ratio [3]: 1
IC50 [4]: 4.7 µM
IC50 [5]: 120 nM
MSD [6]: >35.25 days
IC50 [7]: 4 nM
Activity [8]: inactive
selectivity ratio [9]: 39

CO/N=C(\N)c1cccc(COc2ccc(/C(N)=N/OC)cc2I)c1.Cl.Cl
selectivity ratio [1]: 2
IC50 [2]: > 100 µM
selectivity ratio [3]: < 1
IC50 [4]: 81 µM
IC50 [5]: 6300 nM
MSD [10]: 22.25 days
IC50 [7]: 34700 nM
selectivity ratio [9]: 13
Activity [11]: inactive

COc1cc(C(=N)N)ccc1OCc1cccc(C(=N)N)c1
selectivity ratio [1]: 4400
IC50 [2]: 28.6 µM
selectivity ratio [3]: 3
IC50 [4]: 85.4 µM
IC50 [5]: 31 nM
MSD [6]: 22 days
IC50 [7]: 19 nM
Activity [8]: inactive
selectivity ratio [9]: 2760
